Source: ChEMBL document CHEMBL4376902, “CN128: A New Orally Active Hydroxypyridinone Iron Chelator” (J Med Chem, 2020)
The source made the active and inactive calls. The calls are words filed in the database; no cut-off is given here.

Legend:
Rattus norvegicus [1] = experiment: Iron scavenging activity in 59Fe-ferritin-loaded rat assessed as iron mobilization level at 450 umol/kg, po dosed 1 hr after 59Fe-ferritin injection and measured 24 hrs after 59Fe-ferritin injection by gamma counting method relative to control; assay type: functional
Outline: (§1)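 Male SD rats, 300 g, fasted overnight, given about 1 μC 59Fe-ferritin i.v. under isoflurane. Chelator gavaged 1 h later, then rats housed in metabolic cages; food returned 1 h after dosing. Killed 24 h after 59Fe-ferritin. Urine, faeces, liver and gut gamma-counted. 8 rats per condition.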

Rattus norvegicus [2] = experiment: Iron scavenging activity in 59Fe-ferritin-loaded rat assessed as iron mobilization level at 150 umol/kg, po dosed 1 hr after 59Fe-ferritin injection and measured 24 hrs after 59Fe-ferritin injection by gamma counting method relative to control; assay type: functional, organism-based; outline: as §1
[3] = Lipophilicity coefficient, logP of the compound in Tris buffer at pH 7.0 (100 mM/n-octanol); assay type: physicochemical
Outline: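 Octanol/water partition measured between n-octanol and 100 mM Tris buffer, pH 7.0.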

[4] = Drug metabolism in human liver microsomes assessed as glucuronidation incubated for 1 hr relative to deferiprone; assay type: ADME, Microsome
Outline: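 Compound incubated 1 h with rat or human liver microsomes, n = 4, mean ± SD. Glucuronide formed given as percentage of total chelator added. Oxidative metabolism assessed separately.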

[5] = Drug metabolism in rat liver microsomes assessed as oxidative metabolism incubated for 1 hr relative to deferiprone; assay type: ADME, Microsome
[6] = Drug metabolism in rat bile assessed as (2S,3S,4S,5R,6S)-6-[[1-[(1R)-1-benzyl-2-hydroxyethyl]-2-methyl-4-oxo-3-pyridyl]oxy]-3,4,5-trihydroxy-tetrahydropyran-2-carboxylic acid formation at 150 umol/kg, po by LC/TOF/MS/MS analysis; assay type: ADME, organism-based; conditions: in vivo
Outline: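 Bile collected from rats after an oral dose of 150 μmol/kg. Metabolites characterised by β-glucuronidase hydrolysis and LC-TOFMS/MS. M2/M1 ratio followed over 8 h.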

[7] = Ratio of drug level in adrenal gland to plasma in rat at 150 umol/kg, po measured within 10 mins by LC-MS/MS analysis; assay type: ADME, organism-based; conditions: adrenal gland and plasma
Outline: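 SD rats (half male, half female, n = 6 per group) given a single oral 150 μmol/kg dose. Killed at 10 min, 30 min, 2 h or 6 h; tissues washed in saline, weighed and homogenised in acetonitrile/water 1:9 (125 mg/mL). Tissue levels compared with plasma.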

[8] = Drug level in rat liver at 150 umol/kg, po measured measured up to 6 hrs by LC-MS/MS analysis; assay type: ADME, organism-based; conditions: in vivo
Outline: (§2)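 Single oral dose of 150 μmol/kg to SD rats, half male and half female, n=6 per group. Rats decapitated at 10 min, 30 min, 2 h and 6 h. Tissues dissected, saline-washed, weighed and homogenised in acetonitrile/water 1:9 (125 mg/mL). Drug level measured against plasma; mean ± SE.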

[9] = Drug level in rat kidney at 150 umol/kg, po measured measured up to 6 hrs by LC-MS/MS analysis; assay type: ADME, organism-based; conditions: in vivo; outline: as §2
[10] = Binding affinity to Ni2+ ion assessed as affinity constant by spectrophotometric titration method
Outline: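 Automated spectrophotometric titration with 0.1 M KOH in 0.1 pH steps, 3 min equilibration per step, 50 mm cuvette, iron complexes at ca. 40 µM. Titrated in competition with metal hydrolysis species up to pH 12.0. Hydrolysis constants taken from critical compilations. Iron spectra fitted over 400–700 nm.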

[11] = Binding affinity to Zn2+ ion assessed as affinity constant by spectrophotometric titration method
[12] = Binding affinity to Cu2+ ion assessed as affinity constant by spectrophotometric titration method
[13] = Binding affinity to Al3+ ion assessed as affinity constant by spectrophotometric titration method
Rattus norvegicus [14] = experiment: Iron scavenging activity in iron-overloaded rat assessed as iron removal efficacy at 75 to 1200 umol/kg, po; assay type: functional, organism-based
Outline: (§3)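 Male SD rats (300 g), fasted overnight, given about 1 μC 59Fe-ferritin i.v. under isoflurane; chelator by oral gavage 1 h later; doses 75, 150, 300, 600 and 1200 μmol/kg. Rats housed in metabolic cages, food returned 1 h post-dose; killed 24 h after ferritin injection. Urine, faeces, liver and gut gamma-counted. Iron removal expressed as % efficacy.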

Rattus norvegicus [15] = experiment: Iron scavenging activity in iron-overloaded rat assessed as iron removal efficacy at 150 to 300 umol/kg, po relative to deferiprone; assay type: functional; outline: as §3
[16] = Apparent clearance in Sprague-Dawley rat at 300 umol/kg, po measured up to 1440 mins by LC/MS/MS analysis; assay type: ADME, organism-based; conditions: in vivo, read-out: CL(app) (converted)
[17] = Apparent clearance in Sprague-Dawley rat at 600 umol/kg, po measured up to 1440 mins by LC/MS/MS analysis; assay type: ADME, organism-based; conditions: in vivo, read-out: CL(app) (converted)
[18] = Genotoxicity in Salmonella typhimurium by Ames test; assay type: toxicity; conditions: salmonella enterica subsp. enterica serovar typhimurium
[19] = Toxicity in Sprague-Dawley rat assessed as induction of histopathological changes in bone marrow at 25 to 116 mg/kg, po dosed daily for 4 weeks during chronic 4 week toxicity test; assay type: organism-based; conditions: in vivo, 672 h
[20] = Toxicity in Sprague-Dawley rat assessed as induction of histopathological changes in pancreas at 25 to 116 mg/kg, po dosed daily for 4 weeks and measured after additional 4 weeks period in absence of drug; assay type: organism-based; conditions: in vivo, 672 h
[21] = Toxicity in Sprague-Dawley rat assessed as induction of histopathological changes in bone marrow at 25 to 116 mg/kg, po dosed daily for 4 weeks and measured after additional 4 weeks period in absence of drug; assay type: organism-based; conditions: in vivo, 672 h
[22] = Toxicity in Sprague-Dawley rat assessed as induction of histopathological changes in thymus at 25 to 116 mg/kg, po dosed daily for 4 weeks and measured after additional 4 weeks period in absence of drug; assay type: organism-based; conditions: in vivo, 672 h
[23] = Binding affinity to Mg2+ ion assessed as pM value by spectrophotometric titration method
[24] = Binding affinity to Co2+ ion assessed as pM value by spectrophotometric titration method
Mus musculus [25] = experiment: Toxicity in mouse assessed as reduction in monocytes counts at 200 mg/kg, po dosed once daily for 2 months as 5 days per week schedule; conditions: in vivo, 120 h
Mus musculus [26] = experiment: Toxicity in mouse assessed as effect on platelet population at 200 mg/kg, po dosed once daily for 2 months as 5 days per week schedule; conditions: in vivo, 120 h
Mus musculus [27] = experiment: Toxicity in mouse assessed as reduction in neutrophils counts at 200 mg/kg, po dosed once daily for 2 months as 5 days per week schedule; conditions: in vivo, 120 h
Mus musculus [28] = experiment: Toxicity in mouse assessed as reduction in lymphocytes counts at 200 mg/kg, po dosed once daily for 2 months as 5 days per week schedule; conditions: in vivo, 120 h
Mus musculus [29] = experiment: Toxicity in mouse assessed as reduction in total white cell counts at 200 mg/kg, po dosed once daily for 2 months as 5 days per week schedule; conditions: in vivo, 120 h

Cc1c(O)c(O)cc[n+]1[C@@H](CO)Cc1ccccc1.[Cl-]
Activity (Rattus norvegicus [1]): 24.8% | Activity (Rattus norvegicus [2]): Active | logD [3]: 0.62 | Drug metabolism [4]: Metabolite_Detected | Drug metabolism [5]: Metabolite_Detected | Drug metabolism [6]: Metabolite_Detected | Kp at 10 min [7]: 3.3 to 8.8 | Drug uptake [8]: Not Active | Drug uptake [9]: Not Active | log K [10]: 6.92 | K [11]: 6.15 pM | log K [11]: 7.05 | K [12]: 8.31 pM | log K [12]: 10.4 | K [13]: 13 pM | log K [13]: 12.2 | Activity (Rattus norvegicus [14]): Dose-dependent effect | fold change (FC) (Rattus norvegicus [15]): 3.1 - 3.8 | CL/F [16]: 15.3 mL/min/kg | CL/F [17]: 15.2 mL/min/kg | Activity [18]: Non-Toxic | Activity [19]: Toxic | Activity [20]: Non-Toxic | Activity [21]: Non-Toxic | Activity [22]: Non-Toxic | pM [23]: 7.59 | pM [24]: 6.17 | Activity (Mus musculus [25]): Non-Toxic | Activity (Mus musculus [26]): Non-Toxic | Activity (Mus musculus [27]): Non-Toxic | Activity (Mus musculus [28]): Non-Toxic | Activity (Mus musculus [29]): Non-Toxic
